Assay outcomes: PubChem, Broad Institute
Cneo AK release: Cryptococcus neoformans lysis via adenylate kinase release; C. neoformans lysis, adenylate kinase release luminescence, 4 h; normalised: neutral wells 0, clomiphene wells 100; lysis activity, % at 15 µM; 360,000 compounds, 0.2% hits; AID 651654;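 active = mean lysis activity across replicates of at least 80%, whatever share of replicates individually reach that level; inactive = mean lysis activity below 80%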
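Schedule: static 4 h at 37 °C with compound, 1 h detection; system: C. neoformans cells; benchmarks: Clomiphene as positive control; buffer or medium: fresh YPD medium; measure: luminescence rise reflecting yeast cell lysis; measured by: luminescent adenylate kinase detection reagent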
PglD DTNB: PglD (C. jejuni) enzyme inhibition; purified PglD enzyme, DTNB colorimetric CoA detection; AID 602405; 360,000 compounds, 0.098% hits; inhibition, % at 12.5 µM; in the data active = inhibition above about 16%, passing the limit was not always enough; inconclusive = no clear call, values can overlap the other calls
CAL PDZ FP-1: inhibitors of human CAL PDZ peptide binding | 330,000 compounds, 0.02% hits | inhibition, % at 20 µM | purified CAL PDZ, TMR-peptide fluorescence polarization, 1 h | Q9HD26;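 active = highest replicate inhibition of at least 40%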;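 note: plate controls were DMSO neutral control wells for no effect and unlabeled competitor peptide control wells for full effect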
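Material: tagged CAL PDZ domain; buffer or medium: 25 mM sodium phosphate pH 7.4, 150 mM NaCl, TCEP, IgG, Thesit; compound dosing: single point, 20 µM; schedule: 1 h incubation at room temperature before polarization reading; measured by: FP readout, S and P plane fluorescence; read-out basis: percent inhibition from loss of millipolarization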
miR-122 sensor: miR-122 inhibition in Huh7 cells | Huh7 miR-122 Renilla luciferase sensor, 48 h; neutral wells = 0, positive control = 100 | activation (reporter increase), % at 12.5 µM | 340,000 compounds, 0.3% hits;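 active = mean replicate activation score at least 90 and every replicate individually at or above 90; inconclusive = only one of the two criteria met; inactive = neither criterion met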;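 note: higher luciferase means less miR-122 activity so hits act as miR-122 inhibitors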
CAL PDZ FP-2: blocks peptide binding to the human CAL PDZ domain; Q9HD26; purified CAL PDZ, TMR-peptide fluorescence polarization, 1 h; inhibition, % at 24.9 µM; 300,000 compounds, 0.92% hits; AID 602252;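 active = mean inhibition of at least 30% with at least half of replicates also reaching 30%; inconclusive = no clear call, values can overlap the other calls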;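 note: 0% = DMSO neutral control and 100% = excess unlabeled competitor peptide PRC23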
* hit, by the source's call; u = inconclusive; x = no result shown; + = active, no number; [ ] = another dose, or the depositor's remark. Compounds with a hit are over-represented: about 1.1% of the library has one in this group of screens.

SMILES | Cneo AK release | PglD DTNB | CAL PDZ FP-1 | miR-122 sensor | CAL PDZ FP-2
C/C(=N\Nc1ccc(S(=O)(=O)Nc2ccc(Cl)cc2)cc1[N+](=O)[O-])c1ccc(N2CCOCC2)cc1 | -2 | -1 | 0 | 170* | x
C[C@@H]1CN([C@@H](C)CO)C(=O)c2cccc(NC(=O)c3cnccn3)c2O[C@H]1CN(C)Cc1ccc(C(F)(F)F)cc1 | 61 | 3 | x | 152*[16.7 µM] | x
C[C@H](CO)N1C[C@H](C)[C@H](CN(C)C(=O)Nc2cccc3ccccc23)Oc2ccc(NC(=O)Cc3ccccc3)cc2CC1=O | 102* | 3 | x | 33[16.7 µM] | x
CN(C)C(=O)CSc1nc2cc(S(=O)(=O)N3CCOCC3)ccc2o1 | 1 | 1 | 0 | -5 | 90*
O=C(Oc1c(CN2CCOCC2)cc(Cl)c2cccnc12)c1ccccc1 | x | x | 0 | 2 | 47*
COc1ccc(NS(=O)(=O)c2cc(NC(=O)c3ccco3)ccc2N2CCCCC2)cc1 | x | x | -2 | 209* | -4
S=C(NCc1cccs1)Nc1cccc(Cl)c1 | x | x | -1 | 220* | x
Cc1sc(NC(=O)c2ccco2)c(C(c2cccnc2)N2CCC(C)CC2)c1C (stereo unspecified) | -5 | 3 | 0 | -20 | 43*
N=C1/C(=C\c2ccc(-c3ccc(C(=O)O)cc3)o2)C(=O)N=C2SC=C(c3ccccc3)N12 | -6 | -2 | 12 | -7 | 78*
Cc1ccc(S(=O)(=O)Nc2cc(C)c(O)c(S(=O)(=O)c3ccc(C)cc3)c2)cc1 | x | -2 | -1 | 140* | -4
COc1cc(NC(=O)c2ccc(N3CCCC3=O)cc2)cc(OC)c1 | 0 | -3 | -1 | -4 | -1
C[C@@H]1CN([C@@H](C)CO)C(=O)c2cccc(NS(=O)(=O)c3cn(C)cn3)c2O[C@@H]1CN(C)S(=O)(=O)c1cccs1 | 2 | -1 | x | 2[16.7 µM] | x
CO[C@@H]1CN(C)C(=O)c2ccc(NC(=O)Nc3cc(F)ccc3F)cc2OC[C@H](C)N(C)C[C@H]1C | 0 | -1 | x | x | x
CCSc1nnc(NC(=O)Cc2ccc(OC)c(S(=O)(=O)N3CCOCC3)c2)s1 | 4 | 3 | -1 | 5 | 39*
O=C(Nc1ccc(C(F)(F)F)cc1)N[C@H]1CC[C@@H](CCNC(=O)c2ccccc2F)O[C@H]1CO | 10 | 1 | x | x | x
Cc1nonc1NC(=O)CSc1nnc(-c2ccoc2C)n1CC(C)C | 3 | 5 | x | 5 | 177*
CCc1ccc(-c2cc(C(=O)NCc3ccccn3)c3ccccc3n2)cc1 | x | x | -3 | 148* | -4
CCCN1C[C@@H](C)[C@H](OC)CN(C)C(=O)c2cc(NC(=O)NC3CCCCC3)ccc2OC[C@@H]1C | -2 | -1 | x | 1[16.7 µM] | x
CCOC(=O)C1(CCOc2ccccc2)CCN(Cc2nccn2CC)CC1 | x | x | 0 | x | 33*
CNC[C@H]1Oc2ncc(C#CC3CCCC3)cc2C(=O)N([C@@H](C)CO)C[C@H]1C | 0 | 2 | x | -21[16.7 µM] | x
CCC(=O)N1CC[C@H]2[C@H](CO)Nc3ccc(-c4ccc(OC)cc4)cc3[C@H]21 | 6 | 0 | x | -2[16.7 µM] | x
CCc1nnc(NC(=O)Cc2ccc(OC)c(S(=O)(=O)N3CCOCC3)c2)s1 | 1 | 0 | x | 3 | x
CCCNC(=O)N(C)C[C@@H]1Oc2ncc(/C=C/c3ccccc3)cc2C(=O)N([C@@H](C)CO)C[C@H]1C | 7 | 0 | x | -5[16.7 µM] | x
COc1ccc(NC(=O)CN2CCCC2c2cccs2)cc1S(=O)(=O)N1CCCCC1 (stereo unspecified) | -5 | -5 | -1 | 22 | -3
Cc1ccc(S(=O)(=O)N[C@H]2CC[C@H](CC(=O)NCc3ccccc3F)O[C@H]2CO)cc1 | 100* | 2 | x | x | x
SMILES | Cneo AK release | PglD DTNB | CAL PDZ FP-1 | miR-122 sensor | CAL PDZ FP-2
CCCCC(=O)Nc1ccc2c(c1)oc1ccccc12 | x | x | -2 | 35 | 56*
CCCn1nc(C(=O)Nc2nc(-c3ccccn3)cs2)c2ccccc2c1=O | 0 | -2 | -2 | 3 | -2
Cc1noc(C)c1NC(=O)N(C)C[C@@H]1Oc2ccc(NS(=O)(=O)c3cn(C)cn3)cc2CC(=O)N([C@@H](C)CO)C[C@H]1C | 2 | 4 | x | -6[16.7 µM] | x
C[C@@H]1CN([C@@H](C)CO)C(=O)Cc2cc(NC(=O)CCC(F)(F)F)ccc2O[C@H]1CN(C)S(C)(=O)=O | -2 | 2 | x | -1[16.7 µM] | x
Cc1ccccc1NC(=O)Cc1ccccc1 | 0 | -6 | -2 | -5 | 70*
C[C@@H]1CCCCO[C@H](CN(C)Cc2ccc(C(=O)O)cc2)[C@@H](C)CN([C@H](C)CO)C(=O)c2cc(NC(=O)Nc3ccccc3)ccc2O1 | 0 | 3 | x | 13[16.7 µM] | x
COc1ccccc1-c1cn(CC[C@@H]2CC[C@@H](NC(=O)C3CC3)[C@H](CO)O2)nn1 | -6 | -1 | x | x | x
CCCCn1c(N)c(N(CC)C(=O)c2ccccc2F)c(=O)[nH]c1=O | -2 | 0 | 0 | x | 33*
Cc1cc(C)cc(C(O)c2ncc(-c3ccccc3F)[nH]2)c1 (stereo unspecified) | 12 | 0 | x | 110* | x
O=C(Cn1ncc2c([nH]c3ccccc32)c1=O)N1CCOCC1 | 0 | -5 | -1 | -3 | 39*
COc1ccc(/C=N/NC(=O)c2cccnc2)cc1O | -8 | -6 | -1 | 6 | 37*
Cc1noc(C)c1NC(=O)Nc1ccc2c(c1)C(=O)N([C@@H](C)CO)C[C@@H](C)[C@H](CN(C)C(=O)Nc1ccc3c(c1)OCO3)OCCCC[C@H](C)O2 | -1 | -2 | x | 11[16.7 µM] | x
C[C@@H]1CN([C@@H](C)CO)C(=O)c2cccc(NC(=O)c3ccncc3)c2O[C@H]1CN(C)C(=O)Nc1ccccc1 | 109* | 1 | x | 0[16.7 µM] | x
C[C@H]1CN([C@@H](C)CO)C(=O)Cc2cc(NC(=O)C3CC3)ccc2O[C@@H]1CN(C)C(=O)Nc1cccc2ccccc12 | 111* | -1 | x | -1[16.7 µM] | x
O=[N+]([O-])c1ccc(C2=NN(CCO)C(=Nc3ccc(OC(F)(F)F)cc3)SC2)cc1 | x | x | 0 | x | 31*
C[C@@H]1CN([C@@H](C)CO)C(=O)c2cccc(NC(=O)c3ccncc3)c2O[C@@H]1CN(C)C | 56 | 7 | x | 112*[16.7 µM] | x
O=C(NCc1ccccc1Cl)C1CCCN1S(=O)(=O)c1ccccc1F (stereo unspecified) | 1 | -1 | -3 | 1 | -1
COc1ccc2c(c1OC)C(=O)OC2Nc1ccccn1 (stereo unspecified) | 1 | 3 | -1 | -6 | 0
O=C(COC(=O)CCC1CCCC1)Nc1nc2c(F)c(F)c(F)cc2s1 | 91* | -4 | -2 | 6 | 0
CC(=O)N1CCc2cc(S(=O)(=O)NCc3ccc(C)cc3)ccc21 | -5 | -4 | 0 | 7 | 4
CO[C@@H]1CN(C)C(=O)c2ccc(NC(=O)C3CC3)cc2OC[C@@H](C)N(C(=O)CN(C)C)C[C@@H]1C | 0 | 1 | x | x | x
